Source: ChEMBL document CHEMBL3779799, “Antifibrotic and anticancer action of 5-ene amino/iminothiazolidinones” (Eur J Med Chem, 2016)
Active and inactive are the calls of the source. No cut-off for these calls is given here.

Key:
HFL1 [1] = test: Antifibrotic activity in HFL1 cells assessed as inhibition of cell viability at >1 uM after 48 hrs by sulforhodamine B assay relative to control; format: functional; settings: Homo sapiens, HFL1, 48 h
How it was run: (§1)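 HFL-1 human fetal lung fibroblasts (DMEM, 10% FCS, passages 14–18) seeded at 8000 cells/well, attached overnight, then exposed to a range of concentrations for 48 h in triplicate. Cells were fixed with TCA and stained with 0.4% SRB, bound dye was solubilized in Tris, and OD was read at 570 nm relative to control.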

[2] = Antioxidant activity assessed as inhibition of superoxide anion generation measured for 3 mins by nitro blue tetrazolium assay; format: physicochemical; settings: for Emax: 0.05 h
How it was run: (§2)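 Cell-free superoxide generated by xanthine (1 mM) and xanthine oxidase (0.11 U/mL), with NBT (50 µM) as detector. Compounds in DMSO were tested up to 10 µM, with DMSO held at 0.1%. NBT reduction rate (dA560/dt) was read spectrophotometrically over 3 min from the linear part.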

HFL1 [3] = test: Antifibrotic activity in HFL1 cells assessed as inhibition of cell viability after 48 hrs by sulforhodamine B assay; format: functional, cell-based; settings: Homo sapiens, HFL1, 48 h; how it was run: as §1
HFL1 [4] = test: Antifibrotic activity in HFL1 cells assessed as reduction in cell proliferation at 0.1 to 1 uM after 150 hrs by xCelligence analysis; format: functional, cell-based; settings: Homo sapiens
How it was run: (§3)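 HFL-1 cells were seeded at 20,000/well and monitored by real-time impedance (xCelligence). Compound or DMSO vehicle was added at ~30 h, once attachment was maximal, and cells were followed for another 150 h. P150 was taken as the signal difference between 30 h and 180 h; Pdot was the maximum slope of the curve.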

[5] = Antioxidant activity assessed as inhibition of superoxide anion generation upto 10 uM measured for 3 mins by nitro blue tetrazolium assay; format: physicochemical; settings: 0.05 h; how it was run: as §2
HFL1 [6] = test: Antifibrotic activity in HFL1 cells assessed as reduction in maximum rate of cell proliferation after 150 hrs by xCelligence analysis; format: functional, cell-based; settings: Homo sapiens; how it was run: as §3
HFL1 [7] = test: Antifibrotic activity in HFL1 cells assessed as reduction in cell proliferation after 150 hrs by xCelligence analysis; settings: Homo sapiens
[8] = Cytotoxicity against human SF268 cells assessed as cell growth at 10^-4 M after 48 hrs by sulforhodamine B assay relative to control; format: functional; settings: SF-268, 48 h, read-out: Activity
How it was run: (§4)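 Cells were inoculated and preincubated 24–48 h, then exposed to a single dose of 10^-4 M for 48 h. SRB protein staining was the endpoint, and growth percent was calculated versus untreated controls.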

MCF7 = test: Cytotoxicity against human MCF7 cells assessed as cell growth at 10^-4 M after 48 hrs by sulforhodamine B assay relative to control; format: functional; settings: MCF7, 48 h, read-out: Activity; how it was run: as §4
NCI-H460 = test: Cytotoxicity against human NCI-H460 cells assessed as cell growth at 10^-4 M after 48 hrs by sulforhodamine B assay relative to control; format: functional; settings: NCI-H460, 48 h, read-out: Activity; how it was run: as §4

**Q.** For `CCOc1cc(/C=C2\SC(Nc3nc4ccc(C)cc4s3)=NC2=O)ccc1O`, which Emax (HFL1 [1]) is on record?
**A.** Its Emax is 48.1%.

**Q.** And the IC50 [2]?
**A.** The IC50 was 6.8 µM.

**Q.** And the Emax [2]?
**A.** The Emax was 38.7%.

**Q.** And the IC50 (HFL1 [3])?
**A.** Its IC50 is 10 nM.

**Q.** Which Emax (HFL1 [1]) does the source give for `CCC1S/C(=N\N=C/c2cccnc2)N(Cc2ccco2)C1=O` (mixture of isomers) here?
**A.** Its Emax is 44.7%.

**Q.** And the IC50 (HFL1 [3])?
**A.** The IC50 was 210 nM.

**Q.** Which results are given for `Cc1cc(O)c(C(C)C)cc1NC1=NC(=O)S/C1=C\c1ccc(Cl)cc1`?
**A.** Emax (HFL1 [1]): 75.5%; IC50 (HFL1 [3]): 30 nM

**Q.** Which Emax (HFL1 [1]) does the source give for `O=C1N=C(Nc2ccc(Cl)cc2)/C(=C/c2cccs2)S1` here?
**A.** Its Emax is 79%.

**Q.** What about the Activity (HFL1 [4]) of the same compound?
**A.** Its Activity is “Active”.

**Q.** What about the “inhibition (INH)” value [5] of the same compound?
**A.** The value was “Not Active”.

**Q.** And the Activity (HFL1 [6])?
**A.** The Activity was “Dose-dependent effect”.

**Q.** And the IC50 (HFL1 [3])?
**A.** Its IC50 is 570 nM.

**Q.** Which Emax (HFL1 [1]) does the source give for `COc1ccc(/C=C2\SC(Nc3nnc(SCC(=O)Nc4ccc(Cl)cc4)s3)=NC2=O)cc1` here?
**A.** The Emax was 53.8%.

**Q.** What about the IC50 [2] of the same compound?
**A.** Its IC50 is 0.81 µM.

**Q.** And the Emax [2]?
**A.** The Emax was 86.4%.

**Q.** And the IC50 (HFL1 [3])?
**A.** Its IC50 is 160 nM.

**Q.** Which results are given for `COc1ccccc1NC(=O)CSc1nnc(/N=C2\NC(=O)CS2)s1`?
**A.** Emax (HFL1 [1]): 75%; Activity (HFL1 [4]): Active; inhibition (INH) [5]: Not Active; IC50 (HFL1 [3]): 400 nM

**Q.** Which Emax (HFL1 [1]) does the source give for `O=C(CC1SC(=Nc2cccc(O)c2)NC1=O)Nc1ccc(Br)cc1` (racemic) here?
**A.** The Emax was 77.6%.

**Q.** What about the “inhibition (INH)” value [5] of the same compound?
**A.** Its value is “Not Active”.

**Q.** What about the IC50 (HFL1 [3]) of the same compound?
**A.** The IC50 was 160 nM.

**Q.** For `O=C1N=C(Nc2ccc(O)cc2)S/C1=C\c1ccc(Cl)cc1`, which Emax (HFL1 [1]) is on record?
**A.** The Emax was 46.1%.

**Q.** What about the Activity (HFL1 [7]) of the same compound?
**A.** Its Activity is “Dose-dependent effect”.

**Q.** What about the IC50 (HFL1 [3]) of the same compound?
**A.** The IC50 was 20 nM.

**Q.** For `O=C1CS/C(=N\N=C/c2cccnc2)N1Cc1ccco1`, which Emax (HFL1 [1]) is on record?
**A.** The Emax was 69.4%.

**Q.** What about the IC50 (HFL1 [3]) of the same compound?
**A.** Its IC50 is 500 nM.

**Q.** For `O=C(CC1SC(Nc2ccc(O)cc2)=NC1=O)c1ccc(F)cc1` (racemic), which Emax (HFL1 [1]) is on record?
**A.** Its Emax is 54.2%.

**Q.** And the growth at 100 µM [8]?
**A.** Its growth at 100 µM is 53%.

**Q.** And the growth at 100 µM (MCF7)?
**A.** Its growth at 100 µM is 66%.

**Q.** And the IC50 (HFL1 [3])?
**A.** The IC50 was 190 nM.

**Q.** What about the growth at 100 µM (NCI-H460) of the same compound?
**A.** The growth at 100 µM was 62%.

**Q.** Which results are given for `CC(/C=N/N=C1\SC(CC(=O)Nc2cccc(C(F)(F)F)c2)C(=O)N1Cc1ccco1)=C\c1ccccc1` (mixture of isomers)?
**A.** Emax (HFL1 [1]): 44.3%; Activity (HFL1 [7]): Dose-dependent effect; IC50 (HFL1 [3]): 30 nM

**Q.** With `Cc1ccc2c(c1)/C(=C1/SC(N(C)c3ccc(O)cc3)=NC1=O)C(=O)N2` as the compound, how does the Emax (HFL1 [1]) read?
**A.** Its Emax is 31.3%.

**Q.** What about the growth at 100 µM [8] of the same compound?
**A.** The growth at 100 µM was 74%.

**Q.** What about the growth at 100 µM (MCF7) of the same compound?
**A.** The growth at 100 µM was 89%.

**Q.** What about the IC50 (HFL1 [3]) of the same compound?
**A.** Its IC50 is 70 nM.

**Q.** And the growth at 100 µM (NCI-H460)?
**A.** Its growth at 100 µM is 95%.
